Compound activity deposited in PubChem by several laboratories.
TRPN1 ag: zebrafish TRPN1 channel agonists, primary screen, cell-based, HEK293, calcium fluorescence; HEK293 zebrafish TRPN1-YFP, Fluo-8 calcium fluorescence; 100% = response to 87 µM carbachol; activation, % at 3 µM; 0.18% of 220,000 active;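 active = activation above its plate's cutoff, the mean activation of test wells on that plate plus 3 SD, cut at about 19% in these data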;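 note: 0% = DMSO alone and 100% = 87 µM carbachol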
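Material – zebrafish TRPN1-YFP in HEK293 cells · Doses – 3 µM single point · Schedule – dye 1 h 37 °C plus 30 min RT · Signal – Fluo-8 calcium fluorescence, excitation 470-495 nm, emission 515-575 nm · Read-out – % activation versus carbachol response · Control set – carbachol high, DMSO low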
GPR7 antagonist: GPR7 receptor antagonists, primary screen, cell-based, fluorescence, single concentration; GPR7-expressing cells, fluorescence antagonist assay; AID 1861, 2009; 1.1% of 290,000 active; Neuropeptides B/W receptor type 1 (Homo sapiens), P48145; inhibition, % at 4.4 µM; in the data active = inhibition above about 16%, passing the limit was not always enough;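 note: cells stimulated with the agonist NPW; 0% = agonist with vehicle and 100% = vehicle without agonist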
CRFR2-BP antag: antagonists of CRF-BP/CRF-R2 complex, primary screen, cell-based, HEK293, calcium dye fluorescence, uHTS. CRF-induced calcium fluorescence. AID 588475, 2011. 0.59% of 350,000 active. inhibition, % at 11.8 µM;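 active = inhibition of the ligand-induced calcium signal above about 50% at the single tested concentration, limit read from the data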
CRFR2-BP ag: agonists of CRF-BP/CRF-R2 complex, primary screen, cell-based, HEK293, calcium dye fluorescence, uHTS; CRF-binding protein / CRF receptor 2 complex (human); 0.46% of 350,000 active; activation, % at 13.2 µM; AID 588473, 2011; calcium dye fluorescence (FLIPR); percent of saturating CRF peptide response;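 active = activation of at least 50%, plus an integration ratio under a set limit after plate pattern correction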;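 note: plate controls were neutral control wells without compound for no effect and CRF at EC100 for full effect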
TRPML3 ag: human TRPML3 channel agonists, primary screen, cell-based, HEK293 TRPML3-YFP, Fluo-8 calcium fluorescence, 3 µM; Mucolipin-3 (Homo sapiens), Q8TDD5; 100% = the carbachol control signal; activation, % at 3 µM; 0.29% of 220,000 active; AID 1448, 2008;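 active = activation above its plate's cutoff, the mean activation of the plate's test wells plus 3 SD, cut at about 12% in these data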;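 note: 0% = DMSO only wells and 100% = carbachol wells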
Target sequence (Q8TDD5 whole entry, looked up): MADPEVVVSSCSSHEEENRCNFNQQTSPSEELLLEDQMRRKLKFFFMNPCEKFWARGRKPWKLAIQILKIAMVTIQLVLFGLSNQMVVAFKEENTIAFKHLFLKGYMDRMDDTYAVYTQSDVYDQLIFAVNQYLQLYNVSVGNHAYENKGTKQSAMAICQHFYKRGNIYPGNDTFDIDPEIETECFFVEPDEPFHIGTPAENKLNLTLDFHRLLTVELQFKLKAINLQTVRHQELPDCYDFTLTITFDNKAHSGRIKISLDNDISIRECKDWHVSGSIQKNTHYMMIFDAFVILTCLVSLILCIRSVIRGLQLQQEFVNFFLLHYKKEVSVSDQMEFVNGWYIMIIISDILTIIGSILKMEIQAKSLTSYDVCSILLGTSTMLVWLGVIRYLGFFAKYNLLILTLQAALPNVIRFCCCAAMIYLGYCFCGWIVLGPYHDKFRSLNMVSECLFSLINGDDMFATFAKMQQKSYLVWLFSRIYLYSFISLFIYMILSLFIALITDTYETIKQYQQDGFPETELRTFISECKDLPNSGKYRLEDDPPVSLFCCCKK
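Test system – HEK293 line with stable expression of human TRPML3-YFP channel · Control set – carbachol 87 µM final as high control (100%), DMSO as low control (0%) · Signal – Fluo-8 calcium dye fluorescence, ex 470-495, em 515-575 nm · Incubation – 1-h 37 °C dye load, 5-s basal, 120-s post-compound reads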
An asterisk follows results filed as active; . = no result given. Sampled rows, rich in hits. Any-hit rate of the full collection: about 2%.

SMILES	TRPN1 ag	GPR7 antagonist	CRFR2-BP antag	CRFR2-BP ag	TRPML3 ag
CC(=O)c1cc(C#N)c(NCc2cc(-c3ccccc3)no2)nc1C	0	-22	-6	1	1
COc1cccc(Nc2ccccc2C(=O)O)c1	1	-3	-12	-3	1
CC(C)c1ccccc1NC(=S)NCC1(N(C)C)CCCCC1	.	3	-14	4	.
CO/N=C/C(C#N)c1ncc(C(F)(F)F)cc1Cl (configuration not stated)	2	-11	77*	49	0
CSC1=NSC2=NC(=O)/C(=C\c3cccs3)C(=N)N12	2	-2	20	0	0
O=C(COC(=O)C1CCN(S(=O)(=O)c2ccccc2)CC1)NC(=O)c1ccc(OC(F)F)cc1	0	-6	131*	0	1
O=C(NCc1ccco1)C1CC(c2ccccc2O)=NO1 (configuration not stated)	-2	10	-55	77*	-1
CC(=O)c1ccc(N2CCN(C(=O)c3cc(S(=O)(=O)N4CCOCC4)ccc3C)CC2)cc1	.	.	2	0	.
N#CC1=C2SCC(O)(c3ccccc3)N2C(=O)CC1c1cccs1 (configuration not stated)	6	17*	-5	0	3
COc1cc(/C=C(\C#N)c2nc3ccccc3[nH]2)cc(OC)c1O	22*	3	-205	164*	7
c1csc(COc2ccccc2CNC2CCCCC2)c1	-2	24*	-12	-1	0
CC1(C)CC(=O)C2=C(C1)c1c(ccc3ccccc13)NC2c1ccc(C(=O)O)cc1 (configuration not stated)	.	3	-7	1	.
Cc1ccc2[nH]c(C(=O)N/N=C/c3ccccc3C(=O)O)c(-c3ccccc3)c2c1	.	0	6	72*	.
CC1(C)CN(C(=S)Nc2ccc(F)cc2F)C1=O	.	0	8	-3	.
Cc1ccc(C(=O)N2c3ccccc3N(Cc3ccccc3)C(=O)C2(C)C)cc1	-2	-11	52*	6	-1
OCCN(CCO)c1nc(N2CCCCC2)c2nc(N(CCO)CCO)nc(N3CCCCC3)c2n1	11	-5	-138	179*	6
CC(C)n1nccc1NC(=O)COC(=O)c1ccc(NC(N)=O)cc1	.	.	-5	7	.
C=CCOc1ccc(/C=C2\SC(=S)N(C(C(=O)O)c3ccccc3)C2=O)cc1 (configuration not stated)	2	-7	55*	-3	1
Cc1cc(C(=O)CSc2nc3ccccc3[nH]2)c(C)n1CC1CCCO1 (configuration not stated)	12	27*	-37	3	5
COc1cc(/C=c2\s/c(=C(/C#N)C(=O)N3CCCC3)n(-c3ccccc3)c2=O)ccc1O	10	-1	-44	67*	3
Cc1cccc(Cn2c(C)nc3c(N)c(C)c(C)cc32)c1	-1	-16	-23	-1	0
CC(=O)NNC(=S)Nc1cc(S(=O)(=O)N(C)C)ccc1C	0	-5	-3	-2	1
Cc1cc2c(cc1S(=O)(=O)N1CCN(c3ccccc3)CC1)OCCN2C	.	-1	12	3	.
CCn1cnc2c(Nc3cc(F)cc(F)c3)nc(C#N)nc21	.	.	-10	7	.
CCOc1ccc(C(=O)Nc2ccc(Cl)cn2)cc1Cl	-1	-9	56*	0	-1
Cc1nc2ccc([N+](=O)[O-])cc2c(=O)n1Cc1cccc(F)c1	.	18	31	-1	.
Clc1ccccc1Cc1noc(CN2CCN(c3cnccn3)CC2)n1	-1	-3	12	-3	1
CCCCC(CC)C(=O)Oc1ccc(O)c(C(C)(C)C)c1 (configuration not stated)	1	30*	-44	4	0
CCOc1ccccc1N1CCN(C(=O)Cc2ccc(S(=O)(=O)N3CCOCC3)s2)CC1	.	.	101*	0	.
O=C(CCN1N=C(c2ccccc2)CCC1=O)NCCCN1CCOCC1	.	-9	-7	0	.
